This passage reports MIC, selectivity ratio and IC50 results from ChEMBL document CHEMBL4257537, “Design, synthesis, and biological evaluation of m-amidophenol derivatives as a new class of antitubercular agents” (Medchemcomm, 2018).

Converted amounts (≈) assume the structure as drawn.

Data set [1] deals with Mycobacterium tuberculosis. Nature of the data set: Antitubercular activity against Mycobacterium tuberculosis H37Ra after 5 days by luminescence assay. The data set is classed as functional. To be noted: 120 h. Put shortly: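 Compounds were 10-point two-fold dilutions in 7H9-Tw-OADC, top 100 µg/mL, final DMSO 2%. Controls were INH 1 µg/mL (zero growth) and DMSO (maximum growth). RLU was read daily in triplicate over days 0–5. Percent growth was fitted to a Gompertz model, and MIC was taken where the inflection point meets the lower asymptote.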

The next data set relates to Escherichia coli. Description: Toxicity in Escherichia coli after 18 to 24 hrs by two-fold serial dilution method. Type of data set: organism-based.
Data set [2] can be described thus: Selectivity index, ratio of IC50 for mouse RAW264.7 cells to MIC for Mycobacterium tuberculosis H37Ra. The data set is classed as toxicity. The following applies: read-out: Selectivity Index.
The test system of the next data set is HepG2. Description: Cytotoxicity against human HepG2 cells after 72 hrs by MTT assay. Type of data set: cell-based. To be noted: HepG2, 72 h. In general terms: Tetrazolium dyes change colour on reduction, which living cells bring about.
A further data set concerns RAW264.7. Description: Cytotoxicity against mouse RAW264.7 cells after 72 hrs by MTT assay. The following applies: RAW264.7, 72 h. Type of data set: cell-based.
For data set [3], the system named is Mycobacterium tuberculosis. Description: Antimycobacterial activity against Mycobacterium tuberculosis H37Rv after 7 days by microplate alamar blue assay. Type of data set: functional. To be noted: 168 h. The gist of the method:
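Each well held a 1/100 culture dilution plus 10-point two-fold DMSO dilutions (top 100 µg/mL, final DMSO 2%). INH and RIF were the positive controls. After 7 days at 37 °C, Tween 80 and alamarBlue were added for 16–24 h. MIC was the lowest concentration preventing the blue-to-pink change.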

The next data set deals with Enterococcus faecalis. Nature of the data set: Toxicity in Enterococcus faecalis after 18 to 24 hrs by two-fold serial dilution method. Type of data set: organism-based.
Data set [4] can be described thus: Selectivity index, ratio of IC50 for human HepG2 cells to MIC for Mycobacterium tuberculosis H37Ra. The data set is classed as toxicity. To be noted: read-out: Selectivity Index.
For a further data set, the system named is Staphylococcus aureus. Nature of the data set: Toxicity in Staphylococcus aureus after 18 to 24 hrs by two-fold serial dilution method. Type of data set: organism-based.

`O=C(Nc1cccc(O)c1)c1ccccc1`: the MIC in data set [1] was over 50 µg/mL.

Compound `CC(C)CCc1cc(O)cc(NC(=O)C2CCCCC2)c1` gave an MIC in data set [1] of over 50 µg/mL.

`O=C(Nc1cc(O)cc(Cc2ccccc2)c1)C(F)(F)F`: the MIC in data set [1] was over 50 µg/mL.

Regarding `O=C(Nc1cc(O)cc(Cc2ccccc2)c1)c1ccco1`, in data set [1], the MIC worked out at 10 µg/mL (≈ 34.1 µM).

As for `CC(C)(C)C(=O)Nc1cc(O)cc(Cc2ccccc2)c1`, the MIC in data set [1] was determined as 2.5 µg/mL (≈ 8.82 µM).

`O=C(O)c1cc(Cc2ccccc2)cc(NC(=O)c2ccccc2)c1`: the MIC in data set [1] is over 50 µg/mL.

For `O=C(Nc1cc(O)cc(Cc2ccccc2)c1)c1ccc(C2CCCCC2)cc1`, the MIC in [1] is over 50 µg/mL.

`O=C(Nc1cc(O)cc(Cc2ccccc2)c1)c1ccc(OC(F)(F)F)cc1` gave an MIC in data set [1] of 10 µg/mL (≈ 25.8 µM).

For `O=C(Nc1cc(O)cc(Cc2ccccc2)c1)c1cccnc1Cl`, the MIC in data set [1] worked out at 5 µg/mL (≈ 14.8 µM).

Consider `Cc1ccc(C(=O)Nc2cc(O)cc(Cc3ccccc3)c2)cc1`, for which the MIC in [1] was 1.25 µg/mL (≈ 3.94 µM).

`O=C(Nc1cc(O)cc(Cc2ccccc2)c1)c1ccc(Cl)cc1Cl`: the MIC in data set [1] was 5 µg/mL (≈ 13.4 µM).

Compound `O=C(Nc1cc(O)cc(Cc2ccccc2)c1)c1ccccc1Cl` returned an MIC in data set [1] of 2.5 µg/mL (≈ 7.4 µM).

For the compound `O=C(Nc1cc(O)cc(Cc2ccccc2)c1)c1cccs1`, the MIC in data set [1] was determined as 2.5 µg/mL (≈ 8.08 µM).

For the compound `CCC1CCC(C(=O)Nc2cc(O)cc(Cc3ccccc3)c2)CC1` (stereo unspecified), the MIC in [1] was 2.5 µg/mL (≈ 7.41 µM).

Usually IC50 stands for the midpoint of a concentration-inhibition curve. The low end stands for greater potency in that assay, the high end for weaker potency in that assay. `O=C(Nc1cc(O)cc(Cc2ccccc2)c1)C1CCCCC1`: the MIC in the data set with Escherichia coli was over 50 µg/mL; in [1] it was 0.625 µg/mL (≈ 2.02 µM); in data set [3], 0.39 µg/mL (≈ 1.26 µM); with Enterococcus faecalis it was over 50 µg/mL; in the data set on Staphylococcus aureus it was over 50 µg/mL. The selectivity ratio in data set [2] is over 160; in data set [4] it was over 80. In addition, the IC50 in the data set on HepG2 was over 161 µM; with RAW264.7, over 323 µM.

`Nc1cc(Cc2ccccc2)cc(NC(=O)c2ccccc2)c1`: the MIC in data set [1] amounted to 10 µg/mL (≈ 33.1 µM).

Consider `CC(=O)Nc1cc(O)cc(Cc2ccccc2)c1`, for which the MIC in data set [1] is over 100 µg/mL.

With `Cc1nnsc1C(=O)Nc1cc(O)cc(Cc2ccccc2)c1`, the MIC in [1] came to 10 µg/mL (≈ 30.7 µM).

As for `O=C(Nc1cc(O)cc(Cc2ccccc2)c1)C1CCCC1`, the MIC in [1] turned out to be 2.5 µg/mL (≈ 8.46 µM).

Consider `COc1cc(Cc2ccccc2)cc(NC(=O)c2ccccc2)c1`, for which the MIC in [1] was over 50 µg/mL.

In turn, `CC(C)(C)c1ccc(C(=O)Nc2cc(O)cc(Cc3ccccc3)c2)cc1` gave an MIC in data set [1] of 2.5 µg/mL (≈ 6.95 µM).

Regarding `O=C(Nc1cc(O)cc(Cc2ccccc2)c1)C1CCOCC1`, the MIC in [1] came to 6.25 µg/mL (≈ 20.1 µM).

Take `O=C(Nc1cc(O)cc(Cc2ccccc2)c1)c1cc(C(F)(F)F)cc(C(F)(F)F)c1`: the MIC in data set [1] was over 25 µg/mL.

Regarding `O=C(Nc1cc(O)cc(Cc2ccccc2)c1)C1CC1`, the MIC in data set [1] is 5 µg/mL (≈ 18.7 µM).

In [1], `CCCCCc1cc(O)cc(NC(=O)C2CCCCC2)c1` gave an MIC of over 50 µg/mL.

Turning to `O=C(Nc1cc(O)cc(Cc2ccccc2)c1)N1CCOCC1`, in data set [1], the MIC is 12.5 µg/mL (≈ 40 µM).

Turning to `Cc1ccc(C)c(Cc2cc(O)cc(NC(=O)C3CCCCC3)c2)c1`, the MIC in data set [1] is over 50 µg/mL.

As for `Oc1cccc(Cc2ccccc2)c1`, in data set [1], the MIC was over 50 µg/mL.

Take `O=C(Nc1cc(O)cc(Cc2ccccc2)c1)c1ccc(C(F)(F)F)cc1`: the MIC in [1] was determined as 5 µg/mL (≈ 13.5 µM).

In the case of `CC(C)(C)C1CCC(C(=O)Nc2cc(O)cc(Cc3ccccc3)c2)CC1` (stereo unspecified), in [1], the MIC was over 50 µg/mL.

For the compound `O=C(Nc1cc(O)cc(Cc2ccccc2)c1)C12CC3CC(CC(C3)C1)C2`, the MIC in data set [1] is over 50 µg/mL.

For `O=C(Nc1cc(O)cc(Cc2ccccc2)c1)c1ccccc1`, the MIC is over 50 µg/mL against Escherichia coli; 5 µg/mL (≈ 16.5 µM) in data set [1]; 0.39 µg/mL (≈ 1.29 µM) in [3]; over 50 µg/mL with Enterococcus faecalis; over 50 µg/mL against Staphylococcus aureus. In addition, the selectivity ratio in [2] and in data set [4] was over 20 throughout. Further, the IC50 with HepG2 and in the data set with RAW264.7 was over 330 µM each time.

The compound `O=C(Nc1cc(O)cc(C(O)c2ccccc2)c1)c1ccccc1` (stereo unspecified) showed an MIC in data set [1] of over 50 µg/mL.

For the compound `O=C(Nc1cc(O)cc(Cc2ccccc2)c1)c1ccc(F)c(Cl)c1`, the MIC in data set [1] was 5 µg/mL (≈ 14.1 µM).

With `CCCc1cc(O)cc(NC(=O)C2CCCCC2)c1`, in data set [1], the MIC is over 50 µg/mL.

For the compound `O=C(Nc1cc(O)cc(Cc2ccccc2)c1)c1ccc([N+](=O)[O-])cc1`, the MIC in data set [1] is over 50 µg/mL.

With `O=C(Nc1cc(O)cc(Cc2ccccc2)c1)c1cccc(Cl)c1`, in data set [1], the MIC amounted to 2.5 µg/mL (≈ 7.4 µM).

Consider `O=C(Nc1cc(O)cc(Cc2ccccc2)c1)c1ccc(Cl)cc1`, for which the MIC in data set [1] came to 2.5 µg/mL (≈ 7.4 µM).

`CC(C)C(=O)Nc1cc(O)cc(Cc2ccccc2)c1` had an MIC in [1] of 5 µg/mL (≈ 18.6 µM).

Compound `CC1(C)S[C@@H]2[C@H](NC(=O)[C@H](N)c3ccc(O)cc3)C(=O)N2[C@H]1C(=O)O` [AMOXICILLIN] returned an MIC against Staphylococcus aureus of 0.78 µg/mL (≈ 2.13 µM).

`NNC(=O)c1ccncc1` [ISONIAZID]: the MIC in [1] was 0.1 µg/mL (≈ 0.729 µM); in data set [3], 0.41 µg/mL (≈ 2.99 µM).

On to `CC1COc2c(N3CCN(C)CC3)c(F)cc3c(=O)c(C(=O)O)cn1c23` (stereo unspecified) [OFLOXACIN], for which the MIC was 1.25 µg/mL (≈ 3.46 µM) against Escherichia coli and 0.31 µg/mL (≈ 0.858 µM) against Staphylococcus aureus.

As to `CO[C@H]1/C=C/O[C@@]2(C)Oc3c(C)c(O)c4c(O)c(c(/C=N/N5CCN(C)CC5)c(O)c4c3C2=O)NC(=O)/C(C)=C\C=C\[C@H](C)[C@H](O)[C@@H](C)[C@@H](O)[C@@H](C)[C@H](OC(C)=O)[C@@H]1C` [RIFAMPIN], the MIC in [3] amounted to 0.003 µg/mL (≈ 0.00365 µM).
